FN deposition inh = inhibitors of fibronectin matrix deposition, primary screen, AH1F cells, Alexa488-fibronectin fluorescence, plate reader; AH1F fibroblasts, overnight; actives 0.086% (n = 350,000); AID 743247, 2014; inhibition, % at 12.6 µM;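 active means mean inhibition across replicates of 30% or more, regardless of how many single replicates reach that level; inconclusive means mean under 30% yet at least half of replicates reach 30%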;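 further: positive control wells lacked labelled fibronectin entirely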
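Assay system: AH1F fibroblast monolayer, labelled fibronectin deposition. Amount: 10000 cells per well. Also added: labelled fibronectin 24 nM. Compound: single-point pinned compound. Incubation: cell attachment 1 h, compound and FN exposure overnight. Detection: fluorescence after three HBSS washes, excitation 485 nm, emission 525 nm. Read-out: inhibition of fibronectin deposition signal.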
FGF22 binding = binders of human FGF22 protein, primary screen, FGF22 synaptogenesis inhibitor project, biophysical, thermal shift, single point; Fibroblast growth factor 22 (Homo sapiens), Q9HCT0; recombinant FGF22 thermal shift, SYPRO orange fluorescence; percent of sucrose octasulfate shift, DMSO zero; activity (Tm shift, normalised), % at 9.99 µM; actives 1.5% (n = 340,000); AID 651658, 2012;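 active means mean Tm shift, scaled 0 neutral to 100 positive control, at about 1.3% or above, every replicate too, limit read from the data; inconclusive means no clear call, values can overlap the other calls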
Target sequence (Q9HCT0 whole entry, looked up): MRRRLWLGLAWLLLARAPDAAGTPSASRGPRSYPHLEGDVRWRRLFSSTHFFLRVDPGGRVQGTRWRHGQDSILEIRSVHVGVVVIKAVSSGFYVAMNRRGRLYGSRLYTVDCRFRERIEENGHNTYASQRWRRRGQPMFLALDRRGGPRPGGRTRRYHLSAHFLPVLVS
PGC1a acetyl inh = inhibitors of PGC1a acetylation signal, primary screen, cell-based, U2OS, AlphaScreen, inhibitor mode. AlphaScreen anti-acetyl-lysine; with virally co-expressed GCN5 acetyltransferase. inhibition, % at 15.6 µM. actives 0.17% (n = 350,000). AID 651687, 2012;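 active means every replicate shows inhibition of at least 40%; inconclusive means mean inhibition at least 40% but some replicate below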;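 further: 0% = neutral control wells and 100% = positive control wells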
Env fusion inh = inhibitors of HIV-1 Env-driven cell-cell fusion, primary screen, HeLa-JRFL effector, CEM21 target cells, luciferase. inhibition, % at 12.3 µM. actives 1.1% (n = 360,000). AID 651610, 2012;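 active means mean replicate inhibition score of at least 50 and every replicate individually at or above 50; inconclusive means only one of the two criteria met; inactive means mean below 50 and not all replicates reaching 50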;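 further: 0% = plate neutral controls and 100% = maraviroc near 300 nM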
EWS-Fli block = EWS/Fli-driven NR0B1 reporter inhibitors, primary screen, A673 cells, NR0B1 luciferase, luminescence, MLPCN library; viability-normalised; inhibition, % at 12.6 µM; actives 0.67% (n = 350,000); AID 651661, 2012;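 active means mean inhibition of at least 50% after viability correction, with every replicate also passing that limit; inconclusive means mean reaches 50% but only one of two replicates passes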;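 further: firefly luciferase signal divided by Alamar Blue viability fluorescence both relative to DMSO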
PAX8 inh HTS = inhibitors of PAX8-driven TPO luciferase reporter, primary screen, RMG-I cells, single concentration. SteadyGlo, 24 h. inhibition, % at 12.6 µM. actives 1.2% (n = 360,000). AID 652154, 2013;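 active means mean replicate inhibition at least 60% with every replicate also reaching 60%; inconclusive means only one of the two criteria is met; inactive means mean below 60% and not all replicates reaching 60%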;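 further: luciferase light reporting Pax8 driven TPO promoter activity; plate controls were median of neutral control wells for no effect and mitoxantrone controls for full effect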
* marks the source's active call; other numbers are inactive results; u = inconclusive; x = no result given; [ ] = remark or other dose. A selection: hits, their analogues and other compounds. The true share with any hit is near 3.1%.

SMILES	FN deposition inh	FGF22 binding	PGC1a acetyl inh	Env fusion inh	EWS-Fli block	PAX8 inh HTS
O=[N+]([O-])c1ccc2nc(SCc3cn4ccccc4n3)[nH]c2c1	-1	0	x	6	-66	102*
CC(=O)c1cnc2scnn2c1=O	0	43*	-1	-3	2	10
O=C(Cc1nnc(NC(=O)c2ccccc2)s1)N/N=C/c1ccco1	10	0	-1	x	-35	132*
CC(=O)N1CCN(S(=O)(=O)c2ccc(C)cc2)C1c1ccc(N(C)C)cc1 (stereo unspecified)	-1	x	-25	-16	x	5
C[C@H]1CCCCO[C@H](CN(C)S(=O)(=O)c2ccccc2)[C@@H](C)CN([C@@H](C)CO)C(=O)c2cc(NC(=O)Nc3ccc(C(F)(F)F)cc3)ccc2O1	-13	0	5	13[16.7 µM]	3	68*
Cc1ccc(S(=O)(=O)Nc2ccc3c(c2)C(=O)N([C@H](C)CO)C[C@H](C)[C@H](CN(C)C(=O)Nc2c(C)noc2C)OCCCC[C@@H](C)O3)cc1	2	0	10	-16[16.7 µM]	-10	-17
COc1ccc(CN(C)C[C@@H]2OCCCC[C@H](C)Oc3ccc(NC(=O)Nc4ccc(C(F)(F)F)cc4)cc3C(=O)N([C@H](C)CO)C[C@H]2C)cc1	x	1	-34	u	71*	104*
Cc1nn(Cc2c(F)c(F)c(F)c(F)c2F)c(C)c1NC(=O)c1c(-c2ccccc2)nn(-c2ccccc2)c1C	2	x	11	95*	x	x
Cc1ccc(S(=O)(=O)N(C)C[C@@H]2Oc3ccc(NC(=O)C4CC4)cc3CC(=O)N([C@H](C)CO)C[C@@H]2C)cc1	x	0	4	x	2	-10
CS(=O)(=O)N1CC2(C1)[C@H](c1ccccc1)[C@@H](CO)N2C(=O)C1CCC1	x	0	10	x	-5	-7
NC(=O)c1ncn2c(=O)n(CCCl)nnc12	2	0	x	20	11	81*
CC(=O)Oc1ccc2ccccc2c1C(NC(=O)Cc1ccccc1)c1ccc(Cl)cc1 (stereo unspecified)	-2	x	-17	-94	x	85*
Cc1cc(C(=O)Nc2c(C)nn(Cc3ccc(F)cc3)c2C)on1	1	0	11	1	-4	6
CCNC(=O)Nc1ccc2c(c1)C(=O)N(C)[C@@H]1CC[C@@H](CC(=O)NCC3CCCCC3)O[C@H]1CO2	-13	0	0	-27[16.7 µM]	3	-18
C[C@@H]1CN([C@@H](C)CO)C(=O)Cc2cc(NC(=O)Nc3ccc(C(F)(F)F)cc3)ccc2O[C@@H]1CN(C)S(=O)(=O)c1ccc(F)cc1	x	x	-9	-59[16.7 µM]	0	29
COC(=O)Nc1ccc(S(=O)(=O)N2CCCc3ccccc32)cc1	15*	x	x	59*	x	x
O=C(C[C@H]1CC[C@@H]2[C@H](COC[C@@H](O)CN2S(=O)(=O)c2ccccc2)O1)Nc1ccc(-c2ccccc2)cc1	3	1	-1	x	19	19
C/C=C/c1ccc([C@H]2[C@H](CO)N(C(=O)CN(C)C)C23CN(C(=O)C2CCOCC2)C3)cc1	1	0	4	x	0	x
Cc1ccc(S(=O)(=O)NCc2ccncc2)c(C)c1C	-8	1	16	55*	26	20
CC(C)NC(=O)N(C)C[C@@H]1Oc2ccc(NS(C)(=O)=O)cc2C(=O)N([C@H](C)CO)C[C@H]1C	-16	x	-7	24[16.7 µM]	-11	-11
COc1ccc(NC(=O)c2c(Nc3ccccc3)sc(C(=O)c3ccc(F)cc3)c2N)cc1	-1	x	0	91*	x	89*
CCCCOCCCNC(=O)C[C@@H]1C[C@@]2(C(=O)OC)CCCCC=C2N(Cc2ccco2)C1=O	-4	0	x	62*	3	18
COc1ccc(Cc2c(-c3ccc(C)cc3)nc3c(C)cc(Br)cn23)c(C)c1	-7	0	0	-12	-9	22
CC1=CC(C)C2(CO)COC(c3cccnc3)C1C2C (stereo unspecified)	-4	43*	x	6	1	5
COc1ccc(OC(=O)N(C)C[C@@H]2OCc3ccccc3-c3ccccc3C(=O)N([C@@H](C)CO)C[C@H]2C)cc1	-2	0	-10	-9[16.7 µM]	5	14
SMILES	FN deposition inh	FGF22 binding	PGC1a acetyl inh	Env fusion inh	EWS-Fli block	PAX8 inh HTS
Cc1cccc(-c2ccc([C@H]3[C@H]4CN(CCC(F)(F)F)CCCCN4[C@H]3CO)cc2)c1	x	x	-18	x	19	-6
C[C@@H]1CN([C@H](C)CO)S(=O)(=O)c2ccc(-c3ccc(F)cc3)cc2O[C@@H]1CN(C)C(=O)Nc1ccc(F)cc1	-12	x	25	-13[16.7 µM]	31	x
O=C(CCS(=O)(=O)c1ccc(Cl)cc1)Nc1nc(-c2ccncc2)cs1	16	0	x	-26	x	96*
C[C@@H]1CN([C@H](C)CO)C(=O)Cc2cc(NS(=O)(=O)c3cccs3)ccc2O[C@@H]1CN(C)S(=O)(=O)c1ccc(Cl)cc1	x	0	5	16[16.7 µM]	0	10
O=C(NC[C@H]1N[C@H](CO)[C@@H]1c1ccc(-c2ccccc2)cc1)C1CCC1	x	x	7	x	2	2
Cc1[nH]c(=O)nc(NN=Cc2ccc(Cl)cc2)c1C(=O)Nc1ccc(Cl)cc1	-20	43*	x	x	0	12
CCCCNC(=O)CO/N=C(\C)c1cc2ccccc2o1	-7	x	1	-24	x	x
CC(=O)C1=C(C)N(Cc2ccc(Cl)cc2)C(=S)NC1c1cccc(Br)c1 (stereo unspecified)	-13	0	x	70*	17	3
OCC1CCCN(Cc2cn(Cc3ccccc3)nc2-c2cc3ccccc3o2)C1 (stereo unspecified)	-2	43*	x	9	4	-1
COc1ccccc1NC(=O)N1[C@H](CO)[C@H](c2ccccc2)[C@@H]1C#N	5	0	-2	x	8	-11
CN1CCN(C(=O)C[C@H]2CC[C@@H]3[C@H](COC[C@@H](O)CN3CC3CCOCC3)O2)CC1	-9	0	9	-13[16.7 µM]	1	0
Nn1nnc2ccccc21	4	0	-4	94*	-18	0
O=C(Nc1ccc(F)cc1)N1CCCCN2[C@@H](CO)[C@@H](c3ccc(-c4cccc(F)c4)cc3)[C@@H]2C1	x	-1	-18	x	72*	106*
COc1ccc(S(=O)(=O)Nc2ccc3c(c2)C(=O)N([C@H](C)CO)C[C@H](C)[C@H](CN(C)Cc2ccncc2)O3)cc1	-5	0	0	x	3	-4
COc1ccccc1S(=O)(=O)N[C@H]1CC[C@H](CCNC(=O)C2CCCC2)O[C@H]1CO	-13	-1	1	-6[16.7 µM]	4	-20
